ChEMBL document CHEMBL1124705, “Renin inhibitors containing isosteric replacements of the amide bond connecting the P3 and P2 sites” (J Med Chem, 1990)

Legend:
Renin = biological target: T1, Renin (Homo sapiens, UniProt P00797); assay: Inhibitory activity against human renin
T1 sequence (P00797 whole entry): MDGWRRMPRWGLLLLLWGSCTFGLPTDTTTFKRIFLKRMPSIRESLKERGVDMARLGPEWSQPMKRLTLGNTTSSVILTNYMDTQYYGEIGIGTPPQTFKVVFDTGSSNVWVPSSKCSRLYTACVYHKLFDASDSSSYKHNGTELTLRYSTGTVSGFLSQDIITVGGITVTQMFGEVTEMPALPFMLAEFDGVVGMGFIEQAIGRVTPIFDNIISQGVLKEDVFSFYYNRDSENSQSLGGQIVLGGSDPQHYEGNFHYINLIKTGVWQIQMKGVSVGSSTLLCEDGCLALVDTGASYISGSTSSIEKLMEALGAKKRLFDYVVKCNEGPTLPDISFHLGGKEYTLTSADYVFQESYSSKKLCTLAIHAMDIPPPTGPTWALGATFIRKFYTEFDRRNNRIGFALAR
How it was run: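 It was incubated 2 h at 37 °C with compound added in DMSO. Angiotensin I generated, linear over this period, was corrected for endogenous AI and expressed as percent of DMSO control. IC50 was estimated from semilog plots of three or more concentrations.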

Renin (monkey) = assay: The compound was tested in vitro for inhibitory activity against Renin in monkey plasma

SMILES | IC50 (Renin) [µM] | IC50 (Renin (monkey)) [µM]
CC(C)C[C@H](CC(O)[C@H](CC1CCCCC1)NC(=O)OC(C)(C)C)C(=O)N[C@@H](CC(C)C)C(O)CC(=O)N[C@@H](CC(C)C)C(=O)NCc1ccccc1 (stereo not given in full) | 3.8 | 
CC(C)C[C@H](NC(=O)CC(O)[C@H](CC(C)C)NC(=O)[C@H](Cc1ccccc1)CC(O)[C@H](CC(C)C)NC(=O)OCc1ccccc1)C(=O)NCc1ccccc1 (stereo not given in full) | 8.4 | 
CC(C)C[C@H](NC(=O)CC(O)[C@H](CC(C)C)NC(=O)CCC(=O)[C@H](Cc1ccccc1)NC(=O)OC(C)(C)C)C(=O)NCc1ccccc1 (stereo not given in full) | 21 | 
CC(C)C[C@H](CC(O)[C@H](CC(C)C)NC(=O)OCc1ccccc1)C(=O)N[C@@H](CC(C)C)C(O)CC(=O)N[C@@H](CC(C)C)C(=O)NCc1ccccc1 (stereo not given in full) | 6.7 | 
CC(C)C[C@H](NC(=O)CC(O)[C@H](CC(C)C)NC(=O)CCC[C@H](Cc1ccccc1)NC(=O)OC(C)(C)C)C(=O)NCc1ccccc1 (stereo not given in full) | 23 | 
CC(C)C[C@H](NC(=O)C[C@@H](O)C(CC1CCCCC1)NC(=O)CC1OC1[C@H](Cc1ccccc1)NC(=O)OC(C)(C)C)C(=O)NCc1cccc(CN)c1 (stereo not given in full) | 0.32 | 
CC(C)C[C@H](NC(=O)C[C@@H](O)C(CC1CCCCC1)NC(=O)/C=C/C(O)[C@H](Cc1ccccc1)NC(=O)OC(C)(C)C)C(=O)NCc1ccccc1 (stereo not given in full) | 0.09 | 
CC(C)C[C@H](NC(=O)CC(O)[C@H](CC(C)C)NC(=O)CNC(=O)[C@H](Cc1ccccc1)NC(=O)OC(C)(C)C)C(=O)NCc1ccccc1 (stereo not given in full) |  | 1.1
CC(C)C[C@H](NC(=O)CC(O)[C@H](CC(C)C)NC(=O)[C@H](Cc1c[nH]cn1)NC[C@H](Cc1ccccc1)NC(=O)OC(C)(C)C)C(=O)NCc1ccccc1 (stereo not given in full) | 3.8 | 
CC(C)C[C@H](NC(=O)CC(O)[C@H](CC(C)C)NC(=O)CC(O)C(O)[C@H](CC1CCCCC1)NC(=O)OC(C)(C)C)C(=O)NCc1ccccc1 (stereo not given in full) | 6.5 | 
CC(C)C[C@H](NC(=O)CC(O)[C@H](CC(C)C)NC(=O)CCC(O)[C@H](CC(C)C)NC(=O)OCc1ccccc1)C(=O)NCc1ccccc1 (stereo not given in full) | 4 | 
CC(C)C[C@H](NC(=O)CC(O)[C@H](CC(C)C)NC(=O)[C@H](Cc1cnc[nH]1)N(O)C[C@H](Cc1ccccc1)NC(=O)OC(C)(C)C)C(=O)NCc1ccccc1 (stereo not given in full) | 6.5 | 
CC(C)C[C@H](NC(=O)CC(O)[C@H](CC(C)C)NC(=O)[C@H](Cc1c[nH]cn1)CC(O)[C@H](Cc1ccccc1)NC(=O)OC(C)(C)C)C(=O)NCc1ccccc1 (stereo not given in full) | 0.78 | 
CC(C)CC(=O)N[C@@H](Cc1ccccc1)CS(=O)(=O)[C@@H](Cc1ccccc1)C(=O)N[C@@H](CC(C)C)C(O)CC(=O)N[C@@H](C)C(=O)N[C@@H](CC(C)C)C(O)CC(=O)NCc1ccccc1 (stereo not given in full) | 1.5 | 
CC(C)C[C@H](NC(=O)CC(O)[C@H](CC(C)C)NC(=O)[C@H](Cc1ccccc1)NC[C@H](Cc1ccccc1)NC(=O)OC(C)(C)C)C(=O)NCc1ccccc1 (stereo not given in full) | 4.2 | 
CC(C)C[C@H](NC(=O)CC(O)[C@H](CC(C)C)NC(=O)C/C=C/[C@H](Cc1ccccc1)NC(=O)OC(C)(C)C)C(=O)NCc1ccccc1 (stereo not given in full) | 7 | 
CC(C)C[C@H](NC(=O)C[C@@H](O)C(Cc1ccccc1)NC(=O)C/C=C/[C@H](Cc1ccccc1)NC(=O)OC(C)(C)C)C(=O)NCc1ccccc1 (stereo not given in full) | 9.2 | 
CC(C)C[C@H](NC(=O)CC(O)[C@H](CC(C)C)NC(=O)[C@H](Cc1ccccc1)N(O)C[C@H](Cc1ccccc1)NC(=O)OC(C)(C)C)C(=O)NCc1ccccc1 (stereo not given in full) | 18 | 
CC(C)C[C@H](NC(=O)CC(O)[C@H](CC(C)C)NC(=O)[C@H](Cc1ccccc1)[S+]([O-])C[C@H](Cc1ccccc1)NC(=O)OC(C)(C)C)C(=O)NCc1ccccc1 (stereo not given in full) | 5.4 | 
CC(C)C[C@H](NC(=O)C[C@@H](O)C(Cc1ccccc1)NC(=O)CC1OC1[C@H](Cc1ccccc1)NC(=O)OC(C)(C)C)C(=O)NCc1ccccc1 (stereo not given in full) | 4.4 | 
CC(C)CC(=O)N[C@@H](Cc1ccccc1)C1OC1CC(=O)N[C@@H](CC(C)C)C(O)CC(=O)N[C@@H](CC(C)C)C(=O)NCc1ccccc1 (stereo not given in full) | 29 | 
CC(C)C[C@H](NC(=O)CC(O)[C@H](CC(C)C)NC(=O)[C@H](Cc1cnc[nH]1)NC[C@H](CC1CCCCC1)NC(=O)OC(C)(C)C)C(=O)NCc1ccccc1 (stereo not given in full) | 10 | 
CC(C)CC(=O)N[C@H](CN[C@H](C(=O)N[C@@H](CC(C)C)C(O)CC(=O)N[C@@H](CC(C)C)C(=O)NCc1ccccc1)C(C)C)C(C)C (stereo not given in full) | 15 | 

SMILES | IC50 (Renin) [µM] | IC50 (Renin (monkey)) [µM]
CC(C)C[C@H](NC(=O)C[C@@H](O)C(CC1CCCCC1)NC(=O)CCC[C@H](Cc1ccccc1)NC(=O)OC(C)(C)C)C(=O)NCc1cccc(CN)c1 (stereo not given in full) | 0.63 | 
CC(C)C[C@H](NC(=O)CC(O)[C@H](CC(C)C)NC(=O)/C=C/C(O)[C@H](Cc1ccccc1)NC(=O)OC(C)(C)C)C(=O)NCc1ccccc1 (stereo not given in full) | 2.1 | 
CC(C)C[C@H](NC(=O)C[C@@H](O)C(CC1CCCCC1)NC(=O)CC1OC1[C@H](Cc1ccccc1)NC(=O)OC(C)(C)C)C(=O)NCc1ccccc1 (stereo not given in full) | 0.53 | 
CC(C)C[C@H](CC(=O)[C@H](CC1CCCCC1)NC(=O)OC(C)(C)C)C(=O)N[C@@H](CC(C)C)C(O)CC(=O)N[C@@H](CC(C)C)C(=O)NCc1ccccc1 (stereo not given in full) | 26 | 
CC(C)CC(=O)N[C@H](CSCC(=O)N[C@@H](CC(C)C)C(O)CC(=O)N[C@@H](CC(C)C)C(=O)NCc1ccccc1)Cc1ccccc1 (stereo not given in full) | 18 | 
CC(C)C[C@H](NC(=O)CC(O)[C@H](CC(C)C)NC(=O)C(O)C(O)C(O)[C@H](Cc1ccccc1)NC(=O)OC(C)(C)C)C(=O)NCc1ccccc1 (stereo not given in full) | 11 | 
CC(C)C[C@H](NC(=O)C[C@@H](O)C(CC1CCCCC1)NC(=O)[C@H](Cc1cnc[nH]1)NC[C@H](Cc1ccccc1)NC(=O)OC(C)(C)C)C(=O)NCc1ccccc1 (stereo not given in full) | 0.2 | 
CC(C)C[C@H](NC(=O)C[C@@H](O)C(CC1CCCCC1)NC(=O)CCC(O)[C@H](Cc1ccccc1)NC(=O)OC(C)(C)C)C(=O)NCc1ccccc1 (stereo not given in full) | 0.061 | 
CC(C)CC(=O)N[C@H](CS[C@@H](Cc1ccccc1)C(=O)N[C@@H](CC(C)C)C(O)CC(=O)N[C@@H](C)C(=O)N[C@@H](CC(C)C)C(O)CC(=O)NCc1ccccc1)Cc1ccccc1 (stereo not given in full) | 7.4 | 
CC(C)C[C@H](NC(=O)CC(O)[C@H](CC(C)C)NC(=O)CC(O)C(O)[C@H](Cc1ccccc1)NC(=O)OC(C)(C)C)C(=O)NCc1ccccc1 (stereo not given in full) | 1.4 | 
CC(C)CC(=O)N[C@H](/C=C/CC(=O)N[C@@H](CC(C)C)C(O)CC(=O)N[C@@H](CC(C)C)C(=O)NCc1ccccc1)Cc1ccccc1 (stereo not given in full) | 13 | 
CC(C)C[C@H](NC(=O)CC(O)[C@H](CC(C)C)NC(=O)C/C=C\[C@H](Cc1ccccc1)NC(=O)OC(C)(C)C)C(=O)NCc1ccccc1 (stereo not given in full) | > 100 | 
CC(C)CC(=O)N[C@@H](Cc1ccccc1)C[S+]([O-])[C@@H](Cc1ccccc1)C(=O)N[C@@H](CC(C)C)C(O)CC(=O)N[C@@H](C)C(=O)N[C@@H](CC(C)C)C(O)CC(=O)NCc1ccccc1 (stereo not given in full) | 2 | 
CC(C)C[C@H](NC(=O)C[C@@H](O)C(CC1CCCCC1)NC(=O)CCC(O)[C@H](Cc1ccccc1)NC(=O)OC(C)(C)C)C(=O)NCc1ccc(CN)cc1 (stereo not given in full) | 0.022 | 
CC(C)C[C@H](NC(=O)CC(O)[C@H](CC(C)C)NC(=O)[C@@H](CC(=O)[C@H](Cc1ccccc1)NC(=O)OCc1ccccc1)Cc1ccccc1)C(=O)NCc1ccccc1 (stereo not given in full) | 23 | 
CC(C)C[C@H](NC(=O)OCc1ccccc1)C(=O)C[C@@H](Cc1ccccc1)C(=O)N[C@@H](CC(C)C)C(O)CC(=O)N[C@@H](CC(C)C)C(=O)NCc1ccccc1 (stereo not given in full) | 11 | 
CC(C)C[C@H](NC(=O)CC(O)[C@H](CC(C)C)NC(=O)[C@H](Cc1ccccc1)CC(O)[C@H](Cc1ccccc1)NC(=O)OCc1ccccc1)C(=O)NCc1ccccc1 (stereo not given in full) | 3.7 | 
CC(C)C[C@H](NC(=O)C[C@@H](O)C(CC1CCCCC1)NC(=O)C/C=C/[C@H](Cc1ccccc1)NC(=O)OC(C)(C)C)C(=O)NCc1ccccc1 (stereo not given in full) | 1.3 | 
CC(C)C[C@H](NC(=O)C[C@@H](O)C(CC1CCCCC1)NC(=O)/C=C/C(O)[C@H](Cc1ccccc1)NC(=O)OC(C)(C)C)C(=O)NCc1ccc(CNC(=O)OCc2ccccc2)cc1 (stereo not given in full) | 0.47 | 
CC(C)C[C@H](NC(=O)[C@H](C)NC(=O)CC(O)[C@H](CC(C)C)NC(=O)[C@H](Cc1ccccc1)[S+]([O-])C[C@H](Cc1ccccc1)NC(=O)OC(C)(C)C)C(O)CC(=O)NCc1ccccc1 (stereo not given in full) | 5.6 | 
CC(C)C[C@H](NC(=O)CC(O)[C@H](CC(C)C)NC(=O)CC1OC1[C@H](Cc1ccccc1)NC(=O)OC(C)(C)C)C(=O)NCc1ccccc1 (stereo in doubt; 32) | 1.2 | 
CC(C)C[C@H](NC(=O)CC(O)[C@H](CC(C)C)NC(=O)CC1OC1[C@H](Cc1ccccc1)NC(=O)OC(C)(C)C)C(=O)NCc1ccccc1 (stereo in doubt; 37) | > 100 | 
